Bioassay records as filed in PubChem.
An excerpt weighted towards active compounds, which were near 3.7% of everything screened.
GAA850 FXN act: frataxin GAA850 promoter activation; activation, % at 6 µM; actives 0.56% (n = 360,000); HEK293 lucGAA850 FXN promoter luciferase reporter, 24 h; percent of 10 µM SAHA response;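 active means activation above the average of all compounds screened plus 3 SD, cutoff fixed separately per campaign, cut at about 7.5% in these data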
AHR act: human AHR activation; actives 2.5% (n = 320,000); activation, % at 5 µM; AHR-responsive luciferase reporter cells, luminescence; AID 2796; P35869; in the data active means activation above about 47%
JMJD2C inh: inhibitors of human GASC-1 (JMJD2C) demethylase. AID 2099. GST-JMJD2C(1-420) H3K9me3 demethylation, DELFIA europium. inhibition, % at 2.35 µM. actives 0.069% (n = 330,000);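 active means more than half of a compound's replicate wells show inhibition beyond 50%, single wells judged on their own value; inconclusive means some, but no more than half, of replicates pass 50% inhibition; inactive means no replicate passes 50% inhibition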;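 further: signal counts dimethyl H3K9 product captured on neutravidin plate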
Target sequence (Q9H3R0 1-420 limits assumed): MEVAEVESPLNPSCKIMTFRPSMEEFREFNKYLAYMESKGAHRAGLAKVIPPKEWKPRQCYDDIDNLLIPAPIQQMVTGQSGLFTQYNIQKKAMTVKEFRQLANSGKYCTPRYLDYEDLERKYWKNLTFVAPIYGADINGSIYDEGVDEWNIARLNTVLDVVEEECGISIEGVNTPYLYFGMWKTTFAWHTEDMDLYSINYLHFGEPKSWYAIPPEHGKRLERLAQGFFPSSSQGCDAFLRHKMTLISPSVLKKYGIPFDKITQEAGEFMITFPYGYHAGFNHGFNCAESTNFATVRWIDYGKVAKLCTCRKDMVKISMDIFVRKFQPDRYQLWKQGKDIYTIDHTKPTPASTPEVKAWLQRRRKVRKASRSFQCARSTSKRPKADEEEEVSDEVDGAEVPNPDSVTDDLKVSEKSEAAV
SR-BI uptake up: SR-BI HDL lipid transfer activation | CHO ldlA[mSR-BI] cells, DiI-HDL uptake fluorescence, 3 h; 100 = double the neutral-control signal | activation, % at 12.5 µM | actives 0.096% (n = 320,000) | AID 504775;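 active means mean replicate activation of at least 60% and every replicate at or above 60%; inconclusive means mean or all-replicate condition met, but not both; inactive means mean below 60% and not all replicates reaching 60%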
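Material: SR-BI-overexpressing, LDLR-lacking CHO cells; schedule: compound exposure 3 h, 37 °C; reagent: DiI-labelled HDL at 10 µg/mL final; technique: bottom-read fluorescence, 550/595 nm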
SR-BI HDL uptake: inhibitors of mouse SR-BI mediated HDL lipid uptake | ldlA[mSR-BI] CHO cells, DiI-HDL uptake fluorescence, 3 h | actives 0.96% (n = 320,000) | Q61009 | inhibition, % at 12.5 µM;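 active means mean replicate inhibition of at least 70% and a set share of replicates each scoring 70 or more; inconclusive means meets just one of the two criteria; inactive means fails both criteria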
GAA30 counter: counter-screen for GAA850 frataxin promoter activators: GAA30 promoter activation. shares compounds with GAA850 FXN act. HEK293 lucGAA30 FXN promoter luciferase, 24 h; DMSO = 0%, 5 µM ipriflavone = 100%. activation, % at 6 µM. actives 66% (n = 1,900). AID 588350;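 active means mean activation above the mean of solvent-only control wells plus 3 SD, cut at about 22% in these data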;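 further: counterscreen of GAA850 promoter hits where activity marks nonselective or luminescence artifacts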
GAA850 confirm: GAA850 FXN promoter activation confirmation. shares compounds with GAA850 FXN act. actives 86% (n = 1,900). HEK293 lucGAA850 FXN promoter luciferase reporter, 24 h; 100% = activation by SAHA. activation, % at 6 µM;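 active means mean activation above a set limit taken from the primary screen, cut at about 8% in these data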
Hits are given with their value; n = inactive; u = inconclusive; x = no result given; ! = a repeat was not active.

SMILES	GAA850 FXN act	AHR act	JMJD2C inh	SR-BI uptake up	SR-BI HDL uptake	GAA30 counter	GAA850 confirm
CCc1ccccc1NC(=O)C1=CC(c2cccs2)=NS(=O)(=O)N1C	n	n	n	n	n	x	x
O=C(O)CSc1nnc(-c2ccc(Cl)cc2Cl)n1-c1ccc(Cl)cc1	n	n	n	n	n	x	x
[S-]c1nnc(-c2ccc(Br)cc2)n1-c1ccccc1.[Zn+2]	n	n	n	n	n	x	x
O=C(N/N=C/C(Br)=C\c1ccccc1)c1n[nH]c2c1CCC2	17.1	n	n	n	n	29.3	68.4
c1ccc(OCc2nc3ccccc3s2)cc1	n	n	n	n	n	x	x
O=C(c1ccco1)N1CCN(C(=O)c2ccc(-c3ccccc3Cl)o2)CC1	7.6	n	n	n	n	88	30
COCC(=O)N(C)C[C@H]1N[C@@](C)(C(=O)OC)[C@H]2C(=O)N(Cc3ccccc3)C(=O)[C@@H]12	n	n	x	n	n	x	x
Cc1c(-c2nc(N)nc(Nc3ccc(F)cc3)n2)oc2ccccc12	9.8	n	n	n	n	89	38
Cc1ccc(S(=O)(=O)Nc2ccc3c(c2)CC(=O)N([C@H](C)CO)C[C@@H](C)[C@H](CN(C)S(=O)(=O)c2ccccc2)O3)cc1	n	n	n	n	n	x	x
COc1ccc(C(=O)N2CCN(c3ccc(N4CCOCC4)nn3)CC2)cc1OC	n	n	n	n	n	x	x
CN(C)C(=O)C#Cc1ccccc1	n	n	n	n	n	x	x
Nc1cc(N)nc(SCC(=O)NCc2ccc3c(c2)OCO3)n1	n	n	n	n	n	x	x
CCCS(=O)(=O)NC(=O)C1(C)CCCN(C(=O)c2ccc(SC(F)(F)F)cc2)C1 (stereo not given)	n	x	x	x	x	x	x
N#Cc1c(N)n(C2CCCCC2)c2nc3ccccc3nc12	8.1	n	n	n	n	n	18
N/C(=N\OC(=O)Cc1cccs1)c1ccc([N+](=O)[O-])cc1	n	n	n	n	n	x	x
Cc1cc(C)n2nc(CC#N)c(C#N)c2n1	n	n	n	n	n	x	x
Cn1/c(=N/N=C/c2ccccn2)sc2ccccc21	10.2	x	x	n	n	113.7	34.7
COC(=O)c1c(C)[nH]c(C(=O)CSc2ccc(Cl)cc2)c1C	8.3	n	n	n	n	113.7	34.6
COc1cc(OC)c(-c2nn3c(C4CCCCC4)nnc3s2)cc1OC	12.8	n	n	n	n	n	11.6
C=C1c2cccc(O)c2C(O)=C2C(=O)[C@]3(O)C(O)=C(C(N)=O)C(=O)[C@@H](N(C)C)[C@@H]3[C@@H](O)[C@H]12	16.5	n	n	n	n	28.4	9.6
Cc1ccc(S(=O)(=O)N2CCOCC2)cc1C(=O)OCC(=O)c1ccc(Br)cc1	n	n	n	n	n	x	x
Cn1c(CNC(=O)c2ccccc2F)nnc1SCc1nc2ccccc2c(=O)[nH]1	x	n	n	x	x	x	x
COc1ccc(OC)c(NC(=O)CN2C(=O)COc3ccc(C)cc32)c1	n	n	n	n	n	x	x
S=C(Nc1ccc2nsnc2c1)N1CCCC1	8.3	n	n	n	n	29.5	12.1
Cc1ccc(CN2CCN(C(=O)CC(C)C)CC2)cc1	n	n	n	n	n	x	x
SMILES	GAA850 FXN act	AHR act	JMJD2C inh	SR-BI uptake up	SR-BI HDL uptake	GAA30 counter	GAA850 confirm
COC(=O)c1ccc(NS(=O)(=O)NC(=O)c2cn(C)c3ccccc23)cc1	n	n	u	n	n	x	x
CCOC(=O)c1sc(Nc2nc3c(F)cccc3s2)cc1C	11	52	n	n	n	106	42
c1cncc(-c2nn3c(Cn4nnc5ccccc54)nnc3s2)c1	16	n	n	n	n	n	n
CC1CCC(NC(=O)CCn2ccc3cc(S(=O)(=O)N4CCCC4)ccc32)CC1 (stereo not given)	8.4	n	n	n	n	n	8.9
COc1ccc(N=c2oc3cc(O)ccc3cc2C(=O)NCC2CCCO2)c(OC)c1 (stereo not given)	9.7	n	n	n	n	n	17.8
c1ccc(-c2n[nH]c(-c3ccccn3)n2)nc1	7.7!	n	n	n	n	102	27
Cc1ccc(OCc2cc(C(=O)N3CC4C[C@@H]5CC3C[C@H](C4)C5)no2)cc1C	9.0	n	n	n	n	97	31
COc1ccc2cc(-c3csc(-c4cccnc4)n3)ccc2c1	8.1	n	n	n	n	92	37
Clc1ccc(-c2nnc(N3CCOCC3)o2)cc1	n	n	n	n	n	x	x
COc1ccc(C(C)(C)C)cc1NC(=O)c1cc(S(=O)(=O)N(C)C)ccc1N1CCCC1	15	n	n	n	n	n	9.3
CC1(C(=O)NCc2ccc(C(F)(F)F)cc2)CCN1Cc1ccc(-c2ccccc2)o1 (stereo not given)	n	x	x	x	x	x	x
Cc1ccsc1C(=O)N/N=C/c1ccc2c(c1)OCO2	8.8	n	n	n	n	104	29
CCCCNC(=O)c1ccccc1SCC(=O)NC1CCCCCCC1	n	n	n	n	n	x	x
CC1CCCc2sc3nc(N4CCN(CCO)CC4)n4ncnc4c3c21 (stereo not given)	8.1	n	n	n	n	33	21
COc1cccc(N2CCN(C(=O)c3oc4ccccc4c3NC(=O)Cc3ccc(OC)c(OC)c3)CC2)c1	n	n	n	n	n	x	x
Cc1nc(SCc2nc3ccccc3[nH]2)c2oc3ccc(Br)cc3c2n1	n	n	x	n	n	x	x
C[C@H]1c2cccc(O)c2C(=O)C2C(=O)C3(O)C(=O)C(C(N)=O)C(=O)[C@@H](N(C)C)[C@@H]3[C@@H](O)[C@@H]21 (stereo not given in full)	14.2	n	x	n	n	41.2	12.7
CN(c1ccccc1)c1ccc(/C=N/N2CCOCC2)cc1	7.9	n	n	n	n	114	36
O=C(C1CCCN(S(=O)(=O)c2cccc3cccnc23)C1)N1CCc2ccccc21 (stereo not given)	n	n	n	n	n	x	x
Cc1cccc(Nc2nc(N)c(C#N)c(CC#N)c2C#N)c1	8.2	50	n	n	n	27	17
COCCNC(=O)NC12CC3(C)CC(C)(CC(C)(C3)C1)C2	n	n	n	n	n	x	x
CC(/C=N/NC(=O)c1sc(N)nc1C)=C\c1ccccc1	8.1	n	n	n	n	116	41
Cc1ccc(S(=O)(=O)Cn2nnnc2C(C(C)C)N2CCSCC2)cc1 (stereo not given)	n	n	n	n	n	x	x
CC1CCN(C(=O)CN2C(=O)C(=O)c3ccccc32)CC1	13.2	n	n	n	n	22.5	8.3
COc1ccc(-c2cc(C(=O)NCC3CCCO3)c3cc(C)ccc3n2)cc1 (stereo not given)	7.6	n	n	n	72.4	67.6	22.4
Oc1ccc(/C=N/N2CCCCC2)cc1O	12	n	n	n	n	55	28
COc1ccc(NC(=O)CC(C)n2ccnc2)cc1 (stereo not given)	n	n	n	n	n	x	x
CC(C)(C)OC(=O)CC(S(=O)(=O)c1ccccc1)S(=O)(=O)c1ccccc1	18.3	x	x	x	x	n	42.2
